In test [1] the test system is Mus musculus. Nature of the test: Anti-inflammatory activity in TPA-induced mouse ear edema model assessed as inhibition of ear edema. In kind it is functional, organism-based. In a few lines: (§1)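 In vivo 12-O-tetradecanoylphorbol 13-acetate (TPA)-induced ear edema in mice. Animals were handled under Mexican Official Norm MON-062-Z00-1999.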
Test [2] has as its system Mus musculus. Nature of the test: Anti-inflammatory activity in TPA-induced mouse ear edema model assessed as inhibition of ear edema at 1 umol/ear. In kind it is functional. An outline of the steps: as §1

Each structure is given as a SMILES string. Active and inactive are the calls of the source. The calls are words filed in the database; no cut-off is given here.

For `Cc1ccc2c(c1)C(=O)C(C(C)C)=C[C@@]2(C)O`, the IC50 in test [1] was over 1 µmol. The inhibition result in test [2] is “Active”.

For the molecule `CC1=CC[C@H](C(C)C)[C@H]2C=C(C(=O)O)CC=C12`, the IC50 in test [1] is over 1 µmol. The inhibition entry in test [2] was “inactive”.

With `CC1=CC[C@H](C(C)C)c2cc(C(=O)O)ccc21`, the IC50 in test [1] was over 1 µmol. Further, in test [2], the “inhibition (INH)” value is on record as 12.93%.

With `Cc1cc2c(C(C)C)ccc(C=O)c2cc1O`, the IC50 in test [1] was over 228 µg. Further, in test [2], the “inhibition (INH)” value stood at 43.14%.

As for `CC(C)[C@H]1CC[C@@](C)(O)c2ccc(C(=O)O)cc21`, the IC50 in test [1] is over 1 µmol. Moreover, in test [2], the inhibition entry is “Active”.

`COc1c(C(C)C)cc(C)c2ccc(C)cc12`: the IC50 in test [1] was over 1 µmol. Also, the “inhibition (INH)” value in test [2] stood at 15.32%.

`CC1=C2CCC(C(=O)O)=C[C@@H]2[C@@H](C(C)C)CC1`: the IC50 in test [1] was over 1 µmol. In test [2], the “inhibition (INH)” value was determined as 21.51%.

Regarding `CC1=C[C@](O)(C(C)C)C(=O)c2cc(C)c(O)cc21`, in test [1], the IC50 is over 1 µmol. The inhibition result in test [2] was “Active”.

The values are drawn from ChEMBL document CHEMBL3739295, “Cadinane-Type Sesquiterpenoids from Heterotheca inuloides: Absolute Configuration and Anti-inflammatory Activity” (J Nat Prod, 2015).
